Assay results: ChEMBL document CHEMBL4706573, “Synthesis and evaluation of thiophene based small molecules as potent inhibitors of Mycobacterium tuberculosis” (Eur J Med Chem, 2020)
Converted amounts (≈) assume the structure as drawn. The source made the active and inactive calls. No cut-off for these calls is given here.

What was measured:
[1] = system: Mycobacterium tuberculosis; assay: Antimycobacterial activity against Mycobacterium tuberculosis H37Rv after 10 to 14 days; format: functional; settings: time 10-14 day
Outline: (§1)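 MIC99 determined in whole cells, tested in triplicate with INH as the positive control. Strains were wild-type, pMV306, pMV306-pks13 and INH-resistant mc2 497. Susceptibility was scored relative to the parental strain: S where the MIC99 was at most 2x the parental MIC99.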

[2] = system: THP-1; assay: Cytotoxicity against human THP-1 cells assessed as reduction in cell viability measured after 96 hrs by WST1 assay; format: cell-based; settings: thp-1, 96 h
Outline: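 THP-1 cells seeded at 20,000/well with 20 ng/ml PMA for 48 h. Cells then washed and rested 24 h in RPMI with 10% FBS. Drug dilutions in RPMI complete medium added in triplicate for 96 h. Viability read by WST-1 reagent after a 30 min incubation.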

[3] = system: Mycobacterium tuberculosis; assay: Antimycobacterial activity against Mycobacterium tuberculosis H37Rv; format: functional
[4] = system: Mycobacterium tuberculosis; assay: Antimycobacterial activity against Mycobacterium tuberculosis expressing pMV306-pks13 after 10 to 14 days; format: functional, organism-based; settings: time 10-14 day; outline: as §1
[5] = system: Mycobacterium tuberculosis; assay: Antimycobacterial activity against Mycobacterium tuberculosis expressing pMV306 after 10 to 14 days; format: functional, organism-based; settings: time 10-14 day; outline: as §1
[6] = system: Mycobacterium tuberculosis; assay: Antimycobacterial activity against Mycobacterium tuberculosis H37Rv assessed as FICI in presence of rifampicin by checkerboard assay; format: functional
Outline: (§2)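 Two-drug checkerboard: lead compound serially diluted twofold along one axis, cross-diluted twofold with a TB drug (RIF, INH, LEVO, BDQ or PA-824) to form combinations. FICI calculated for each combination.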

[7] = system: Mycobacterium tuberculosis; assay: Ratio of MIC99 for antimycobacterial activity against Mycobacterium tuberculosis H37Rv to MIC99 for antimycobacterial activity against Mycobacterium tuberculosis H37Rv in presence of bedaquiline; format: functional; outline: as §2
[8] = system: Mycobacterium tuberculosis; assay: Antimycobacterial activity against early-logarithmic cultures of Mycobacterium tuberculosis H37Rv assessed as reduction in bacterial load at 10 times MIC99 incubated for 7 days followed by 10-fold serial dilution and measured after 2 to 4 weeks; format: functional; settings: time 2-5 weeks
Outline: (§3)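 Early-logarithmic culture (OD600nm ~0.2) exposed to 10x MIC99 for 7 days. Bacteria then counted as CFU and compared with untreated samples. INH used as control.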

[9] = system: Mycobacterium tuberculosis; assay: Antimycobacterial activity against Mycobacterium tuberculosis H37Rv assessed as FICI in presence of levofloxacin by checkerboard assay; format: functional; outline: as §2
[10] = system: Mycobacterium tuberculosis; assay: Antimycobacterial activity against Mycobacterium tuberculosis H37Rv assessed as FICI in presence of isoniazid by checkerboard assay; format: functional; outline: as §2
[11] = system: Mycobacterium tuberculosis; assay: Antimycobacterial activity against Mycobacterium tuberculosis H37Rv assessed as FICI in presence of pretomanid by checkerboard assay; format: functional; outline: as §2
[12] = system: Mycobacterium tuberculosis; assay: Antimycobacterial activity against Mycobacterium tuberculosis infected in human THP-1 cells assessed as reduction in intracellular bacterial growth at 10 times MIC99 incubated for 4 days followed by 10-fold serial dilution and measured after 3 to 4 weeks relative to control; format: functional; settings: time 32 day
Outline: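 THP-1 cells infected and then washed twice with 1x PBS. Infected macrophages overlaid with RPMI containing drug for 4 days. Lysed on day 0 and day 4 with 1x PBST (0.1% Triton X-100). Tenfold serial dilutions plated on MB 7H11 agar, incubated at 37 °C for 3-4 weeks, then CFU counted. INH used as control.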

[13] = system: Mycobacterium tuberculosis; assay: Antimycobacterial activity against Mycobacterium tuberculosis H37Rv assessed as FICI in presence of bedaquiline by checkerboard assay; format: functional; outline: as §2
[14] = system: Mycobacterium tuberculosis; assay: Antimycobacterial activity against early-logarithmic cultures of Mycobacterium tuberculosis H37Rv assessed as bacterial killing at 10 times MIC99 incubated for 7 days followed by 10-fold serial dilution and measured after 2 to 4 weeks; format: functional; settings: time 2-5 weeks; outline: as §3
[15] = system: Mycobacterium tuberculosis; assay: Antimycobacterial activity against Mycobacterium tuberculosis H37Ra measured up to 7 days; format: functional; settings: 168 h, time day <=7
[16] = Inhibition of N-terminal His-tagged Mycobacterium tuberculosis PtpB expressed in Escherichia coli BL21 (DE3)-CodonPlus cells using DiFMUP as substrate measured after 45 mins by spectrofluorimetric method

| SMILES | MIC99 [1] [µM] | Activity [2] [µM] | other results |
| --- | --- | --- | --- |
| CCOC(=O)c1cc(-c2ccccc2)sc1NC(=O)NC | > 10 | > 50 |  |
| COC(=O)c1cc(-c2ccc(F)cc2)sc1NC(=O)NC1CC1 | > 10 | > 50 |  |
| CCOC(=O)c1c(NC(=O)c2c(F)c(F)c(F)c(F)c2F)sc2c1CCCCC2 |  |  | MIC [3]: 1 µM (≈ 0.433 µg/mL) |
| COC(=O)c1cc(-c2cccc(F)c2)sc1NC(=O)CCl | 0.19 (≈ 0.0623 µg/mL) | > 50 | Activity [4]: Active; Activity [5]: Active |
| COC(=O)c1cc(-c2ccc(F)cc2)sc1NC(=O)CCl | 0.78 (≈ 0.256 µg/mL) | > 50 | Activity [4]: Active; Activity [5]: Active |
| COC(=O)c1cc(-c2ccc(C(F)(F)F)cc2)sc1NC(=O)CCl | 0.39 (≈ 0.147 µg/mL) | > 50 | Activity [4]: Active; Activity [5]: Active |
| CCOC(=O)c1cc(-c2ccccc2)sc1NC(=O)CBr | 0.78 (≈ 0.287 µg/mL) | > 50 | Activity [4]: Active; Activity [5]: Active |
| CCOC(=O)c1c(NC(=O)c2c(F)c(F)c(F)c(F)c2F)sc(C(N)=O)c1C |  |  | MIC [3]: 0.5 µM (≈ 0.211 µg/mL) |
| CCOC(=O)c1cc(-c2ccccc2)sc1NC(C)=O | > 10 | > 50 |  |
| CCOC(=O)c1cc(-c2ccccc2)sc1NC(=O)c1ccc(C)cc1 | > 10 | > 50 |  |
| COC(=O)c1ccsc1NC(=O)CCl | 0.19 (≈ 0.0444 µg/mL) | > 50 | fractional inhibitory concentration index (FICI) [6]: 0.75; Activity [4]: Active; Ratio [7]: 4; FC [8]: 10; fractional inhibitory concentration index (FICI) [9]: 0.562; Activity [5]: Active; fractional inhibitory concentration index (FICI) [10]: 0.75; fractional inhibitory concentration index (FICI) [11]: 1; fold change (FC) [12]: 2.5; fractional inhibitory concentration index (FICI) [13]: 0.5 |
| CCOC(=O)c1cc(-c2ccccc2)sc1NC(=O)N1CCN(C)CC1 | > 10 | > 50 |  |
| CO[C@H]1/C=C/O[C@@]2(C)Oc3c(C)c(O)c4c(O)c(c(/C=N/N5CCN(C)CC5)c(O)c4c3C2=O)NC(=O)/C(C)=C\C=C\[C@H](C)[C@H](O)[C@@H](C)[C@@H](O)[C@@H](C)[C@H](OC(C)=O)[C@@H]1C [RIFAMPIN] | 0.007 (≈ 0.00576 µg/mL) |  |  |
| CCOC(=O)c1cc(-c2ccccc2)sc1NC(=O)NCc1ccccc1 | > 10 | > 50 |  |
| CCOC(=O)c1cc(-c2ccccc2)sc1NC(=O)NC1CC1 | 1.56 (≈ 0.515 µg/mL) | > 50 |  |
| CCOC(=O)c1cc(-c2ccccc2)sc1NC(=O)N(C)C | > 10 | > 50 |  |
| CCOC(=O)c1cc(-c2ccccc2)sc1NC(=O)N1CCCC1 | > 10 | > 50 |  |
| CCOC(=O)c1cc(-c2ccccc2)sc1NC(=O)N(CC)CC | 3.12 (≈ 1.08 µg/mL) | > 50 |  |
| NNC(=O)c1ccncc1 [ISONIAZID] | 0.19 (≈ 0.0261 µg/mL) | > 50 | Activity [4]: Active; Activity [14]: >4 log10CFU; Activity [5]: Active; fold change (FC) [12]: 200 |
| CCOC(=O)c1cc(-c2ccccc2)sc1NC(=O)NC(C)C | 1.56 (≈ 0.519 µg/mL) | > 50 |  |

| SMILES | MIC99 [1] [µM] | Activity [2] [µM] | other results |
| --- | --- | --- | --- |
| COC(=O)c1cc(-c2ccc(F)cc2)sc1NC(=O)NC(C)C | > 10 | > 50 |  |
| COc1ccc([C@@H](c2ccc(OCCN(C(C)C)C(C)C)cc2)c2cccs2)cc1 |  |  | MIC [15]: 3.12 µM (≈ 1.32 µg/mL) |
| CCOC(=O)c1cc(-c2ccccc2)sc1NC(N)=O | > 10 | > 50 |  |
| CCOC(=O)c1cc(-c2ccccc2)sc1NC(=O)c1ccccc1 | > 10 | > 50 |  |
| COC(=O)c1cc(-c2ccccc2)sc1NC(=O)CCl | 0.19 (≈ 0.0589 µg/mL) | > 50 | fractional inhibitory concentration index (FICI) [6]: 0.625; Activity [4]: Active; Ratio [7]: 8; FC [8]: 10; fractional inhibitory concentration index (FICI) [9]: 0.562; Activity [5]: Active; fractional inhibitory concentration index (FICI) [10]: 0.562; fractional inhibitory concentration index (FICI) [11]: 0.625; fold change (FC) [12]: 5; fractional inhibitory concentration index (FICI) [13]: 0.25 |
| CCOC(=O)c1cc(-c2ccccc2)sc1NC(=O)Cc1ccccc1 | > 10 | > 50 |  |
| CCOC(=O)c1cc(-c2ccccc2)sc1NC(=O)c1ccc(C#N)cc1 | > 10 | > 50 |  |
| O=C(O)C(=O)N(Cc1cccc(Cl)c1)Cc1ccc(S(=O)(=O)NCCC(c2ccccc2)c2ccccc2)s1 |  |  | IC50 [16]: 0.4 µM |
| COC(=O)c1cc(-c2ccc(F)cc2)sc1NC(=O)N1CCCC1 | > 10 | > 50 |  |
| CCOC(=O)c1cc(-c2ccccc2)sc1NC(=O)N1CCCCC1 | > 10 | > 50 |  |
| CCOC(=O)c1cc(-c2ccccc2)sc1N | > 10 | > 50 |  |
| CCOC(=O)c1cc(-c2ccccc2)sc1NC(=O)c1ccc(F)cc1 | > 10 | > 50 |  |
| COC(=O)c1cc(-c2ccc(F)cc2)sc1NC(=O)N1CCCCC1 | > 10 | > 50 |  |
| CCOC(=O)c1cc(-c2ccccc2)sc1NC(=O)N1CCOCC1 | > 10 | > 50 |  |
| CCN(CC)C(=O)Nc1sc(-c2ccc(F)cc2)cc1C(=O)OC | > 10 | > 50 |  |
| CCOC(=O)c1cc(-c2ccccc2)sc1NC(=O)Nc1ccccc1 | > 10 | > 50 |  |
| CCOC(=O)c1cc(-c2ccccc2)sc1NC(=O)c1cccnc1 | > 10 | > 50 |  |
| COC(=O)c1cc(-c2cc3ccccc3s2)sc1NC(=O)CCl | 0.78 (≈ 0.285 µg/mL) | > 50 | Activity [4]: Active; Activity [5]: Active |
| COC(=O)c1cc(-c2cc(F)cc(F)c2)sc1NC(=O)CCl | 0.78 (≈ 0.27 µg/mL) | > 50 | Activity [4]: Active; Activity [5]: Active |
